# According to ChEMBL document CHEMBL1151809, “Prenylated and benzylated flavonoids from the fruits of Cudrania tricuspidata” (J Nat Prod, 2009):
# What was measured:
# [1] = system: RAW264.7; assay: Cytotoxicity against mouse RAW264.7 cells by CCK-8 assay; type: cell-based
# Summary of the method: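 Viability read by CCK-8 on the cells remaining after the Griess nitrite assay of the LPS-stimulated RAW 264.7 cultures.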
# [2] = system: RAW264.7; assay: Inhibition of LPS-induced nitric oxide production in mouse RAW264.7 cells by Griess assay; type: functional, cell-based
# Summary of the method: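 LPS-stimulated RAW 264.7 cells; NO output measured as nitrite in culture supernatant by Griess reagent. IC50 derived, reported as mean ± SD from three separate experiments. Aminoguanidine run as positive control.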
IC50 [2],Compound,Activity [1]
11.8 µM,CO[C@@H]1c2c(c(CC=C(C)C)c(O)c3c(=O)c(-c4ccc(O)cc4)coc23)O[C@H]1C(C)(C)O,Non-toxic
41.8 µM,O=C1c2c(cc(O)c(Cc3ccc(O)cc3)c2O)O[C@H](c2ccc(O)cc2)[C@H]1O [GERICUDRANIN E],Non-toxic
> 50 µM,O=C1c2c(O)cc(O)c(Cc3ccc(O)cc3)c2O[C@H](c2ccc(O)cc2)[C@H]1O,Non-toxic
12.1 µM,CC(C)=CCc1c2oc(C(C)(C)O)cc2c(O)c2c(=O)c(-c3ccc(O)cc3)coc12,Non-toxic
19.2 µM,CC(C)=CCc1c(O)c(CC=C(C)C)c2occ(-c3ccc(O)cc3)c(=O)c2c1O,Non-toxic
18.4 µM,C=C(C)C(O)Cc1c(O)c(CC=C(C)C)c(O)c2c(=O)c(-c3ccc(O)cc3)coc12 (stereo not given) [ERYSENEGALENSEIN E],Non-toxic
> 50 µM,O=C1c2c(O)c(Cc3ccc(O)cc3)c(O)c(Cc3ccc(O)cc3)c2O[C@H](c2ccc(O)cc2)[C@H]1O [GERICUDRANIN D],Non-toxic
12.7 µM,C=C(C)C(O)Cc1c(O)c(CC=C(C)C)c2occ(-c3ccc(O)cc3)c(=O)c2c1O (stereo not given) [ISOERYSENEGALENSEIN E],Non-toxic
> 50 µM,C=C(C)C(O)Cc1c(O)cc2occ(-c3ccc(OC)cc3)c(=O)c2c1O (stereo not given),Non-toxic
> 50 µM,COc1ccc(-c2coc3cc4c(c(O)c3c2=O)C=CC(C)(C)O4)cc1O,Non-toxic
18.7 µM,O=c1c(-c2ccc(O)c(O)c2)coc2cc(O)cc(O)c12 [OROBOL],Non-toxic
13.1 µM,CC(C)=CCc1c2c(c3occ(-c4ccc(O)cc4)c(=O)c3c1O)CC(C(C)(C)O)O2 (stereo not given) [SENEGALENSIN],Non-toxic

Compound,IC50 [2],Activity [1]
N=C(N)NN [PIMAGEDINE],28 µM,
